Results from different studies.
Protocols differ between the studies behind these lines.
Target: Tyrosine-protein kinase SYK (SYK, Homo sapiens, UniProt P43405)

Compound | assay | setting | endpoint | result
CC(C)S(=O)(=O)c1ccc2nccc(Nc3ccc4sc(C5CCCC5)nc4c3)c2c1 | enzyme activity, inhibitor | 1 µM | activity vs control | 104%
COc1ccc2oc(-c3ccc4nc(N)oc4c3)c/c(=N\c3ccccc3NC(=O)CCN)c2c1 | binding | 1 µM | remaining binding | 96%
CCCCC(=O)Nc1ccc(-c2ccc3ncn(CCC)c(=O)c3c2)cn1 | binding, competition with immobilised ligand | 0.5 µM | remaining binding | 90%
CO[C@@H]1[C@H](N(C)C(=O)c2ccccc2)C[C@H]2O[C@]1(C)n1c3ccccc3c3c4c(c5c6ccccc6n2c5c31)C(=O)NC4 | enzyme activity, inhibitor | 1 µM | inhibition | 96%
Cc1ccc(NC(=O)c2ccnc(C(F)(F)F)c2)cc1-c1cc(OCCO)nc(N2CCOCC2)c1 | binding, competition with immobilised ligand | 1 µM | remaining binding | 100%
C1=C/COCc2cc(ccc2OCCN2CCCC2)Nc2nccc(n2)-c2cccc(c2)COC/1 | cell-free assay | 0.1 µM | remaining signal | 87%
C[C@H]1CC[C@H](n2c3cnccc3c3cnc(Nc4ccc5c(n4)CCN(C(=O)CO)C5)nc32)CC1 | cell-free assay, competition with immobilised ligand | 1 µM | remaining binding | 100%
CC#CC(=O)N1CCC[C@H]1c1nc(-c2ccc(C(=O)Nc3ccccn3)cc2)c2c(N)nccn12 | enzyme activity, inhibitor | 1 µM | inhibition | 0%
